This note sets out measurements from ChEMBL document CHEMBL1139350, “Modulation of Wnt signaling through inhibition of secreted frizzled-related protein I (sFRP-1) with N-substituted piperidinyl diphenylsulfonyl sulfonamides” (J Med Chem, 2009).

The half-life is the time needed for the level to fall by half in the phase considered.

Holding throughout (type): ADME, Microsome
Series [1] can be described thus: Metabolic stability in human liver microsomes assessed as half life. The essentials:
(§1)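 Stability in human or rat liver microsomes with compound at 1 µM, from DMSO solution.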
A general note: Liver microsomes are vesicles of endoplasmic reticulum, rich in cytochrome P450 enzymes.

Series [2] is described as follows: Metabolic stability in rat liver microsomes assessed as half life. In outline:
as §1

Series [3] is described as follows: Metabolic stability in human liver microsomes assessed as half life in presence of NADPH. The essentials: (§2)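 Advanced stability in human or rat liver microsomes run with NADPH, with and without UDPGA, on compound from 1 µM DMSO solution.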
The nature of series [4]: Metabolic stability in rat liver microsomes assessed as half life in presence of NADPH. The essentials: as §2

Molecules are shown by their SMILES. Bounds are passed on as bounds.

Turning to `CC(C)(C)CCN1CCC[C@H]1C(=O)N1CCC(NS(=O)(=O)c2cc(S(=O)(=O)c3ccccc3)ccc2C(F)(F)F)CC1`, the half-life in series [1] is over 5 min; in series [2], over 8 min.
For `CC(C)(C)CC(=O)N1CCC[C@H]1C(=O)N1CCC(NS(=O)(=O)c2cc(S(=O)(=O)c3ccccc3)ccc2C(F)(F)F)CC1`, in that order: over 1 min and over 3 min.
For `CC(C)(C)NC(=O)N1CCC[C@H]1C(=O)N1CCC(NS(=O)(=O)c2cc(S(=O)(=O)c3ccccc3)ccc2C(F)(F)F)CC1`, in that order: over 2 min and over 3 min.
For `CC(C)(C)OC(=O)N1CCC[C@H]1C(=O)N1CCC(NS(=O)(=O)c2cc(S(=O)(=O)c3ccccc3)ccc2C(F)(F)F)CC1`, in that order: over 1 min and over 1 min.
For the compound `O=S(=O)(NC1CCNCC1)c1cc(S(=O)(=O)c2ccccc2)ccc1C(F)(F)F`, the half-life in series [3] and in series [4] was over 60 min each time.
